Values after ≈ are worked out from the molar mass of the structure shown.
What was measured:
[1] = tested on: Escherichia coli; assay: Antibacterial activity against Escherichia coli ATCC 25922 by CLSI based broth microdilution method; type: functional
Summary of the method: (§1)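 Broth microdilution MIC per CLSI method; E. coli ATCC 25922 and K. pneumoniae ATCC 13883.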

[2] = tested on: Klebsiella pneumoniae; assay: Antibacterial activity against Klebsiella pneumonia ATCC 13883 by CLSI based broth microdilution method; type: functional; summary of the method: as §1
[3] = Protein binding in ICR mouse serum at 1 ug/ml incubated for 4 hrs by LC-MS/MS analysis; type: ADME, cell-free; details: at 1 µg/mL, read-out: PB (converted)
Summary of the method: (§2)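 Equilibrium dialysis at 1 µg/mL final in pooled male ICR mouse serum or human volunteer serum (no anticoagulant). Dialyzed against 50 mM sodium phosphate buffer at 37 °C for 4 h (5% CO2, MWCO 12000–14000). Compound on each side measured by LC-MS/MS; binding % = (Cs−Cb)/Cs×100.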

[4] = Protein binding in human serum at 1 ug/ml incubated for 4 hrs by LC-MS/MS analysis; type: ADME, cell-free; details: at 1 µg/mL, read-out: PB (converted); summary of the method: as §2
[5] = tested on: Klebsiella pneumoniae; assay: In vivo antibacterial activity against Klebsiella pneumonia 4102 infected in ICR mouse assessed as mouse survival rate at 25 mg/kg, sc administered once after 1 hr of infection and observed for 7 days relative to control; type: functional; details: time 7 day
Summary of the method: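 Four-week-old male ICR mice given K. pneumoniae 4102 intraperitoneally (3.8–5.5 × 10^6 CFU/mouse) in 0.5 mL suspension with 3w/v% mucin. Compound in 10w/v% HP-β-CD, single subcutaneous dose 1 h post-inoculation (n = 6). Survival followed for 7 days.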

[6] = Inhibition of Escherichia coli LpxC using DP-3-0-(R-3-hydroxymyristoy1)-N-acetylglucosamine as substrate incubated for 120 mins by fluorescamine assay
[7] = Cardiotoxicity in iv dosed Hartley guinea pig assessed as decrease in blood pressure measured after 30 mins; type: toxicity, organism-based, Cavia porcellus; details: in vivo, 0.5 h
Summary of the method: (§3)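 Guinea pigs (6–7 weeks) anesthetized with pentobarbital 60 mg/kg ip, then infused iv at 8 mg/kg/h; ventilated at 15 mL/kg, 60/min. Vehicle (11w/v% SBE-β-CD, pH4) or compound infused via jugular vein for 30 min. Carotid arterial pressure and ECG recorded; QT corrected by Bazett. Heart rate, QTc, SBP and DBP expressed as change from baseline.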

[8] = Plasma concentration in Hartley guinea pig at 60 mg/kg, iv measured after 30 mins by LC-MS/MS analysis; type: ADME, organism-based, Cavia porcellus
Summary of the method: (§4)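 Anesthetized guinea pigs received a 30-min iv infusion. Blood was taken at the end of infusion and centrifuged, and plasma concentration (C30min) was measured by LC-MS/MS.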

[9] = Toxicity in iv dosed ICR mouse assessed as maximum tolerated dose; type: organism-based; details: in vivo
Summary of the method: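 Exploratory MTD study in male ICR mice (n = 2): a single intravenous tail-vein injection at dose levels of up to 200 mg/kg.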

[10] = Cardiotoxicity in iv dosed Hartley guinea pig assessed as decrease in heart rate measured after 30 mins; type: toxicity, organism-based, Cavia porcellus; details: in vivo, 0.5 h; summary of the method: as §3
[11] = Free plasma concentration in Hartley guinea pig serum assessed as fraction unbound at 60 mg/kg, iv measured after 30 mins by LC-MS/MS analysis; type: ADME, organism-based, Cavia porcellus; details: in vivo, 0.5 h
Summary of the method: (§5)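 Unbound plasma concentration at end of 30-min iv infusion in anesthetized guinea pigs: LC-MS/MS plasma C30min multiplied by fraction unbound, with plasma fu assumed equal to serum fu (equilibrium dialysis, 500 µg/mL in guinea pig serum).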

[12] = Cardiotoxicity in iv dosed Hartley guinea pig assessed as increase in QT prolongation measured after 30 mins; type: toxicity, organism-based, Cavia porcellus; details: in vivo, 0.5 h; summary of the method: as §3
[13] = tested on: Klebsiella pneumoniae; assay: In vivo antibacterial activity against Klebsiella pneumonia ATCC BAA-2343 infected in ICR mouse assessed as reduction in bacterial burden in lung at 50 mg/kg, sc administered after 2 hrs of infection and measured after 26 hrs of infection; type: functional; details: time 24 hrs
Summary of the method: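 Female ICR mice (5 weeks) made neutropenic with cyclophosphamide ip, 150 and 100 mg/kg at days −4 and −1. Intranasal inoculation with 1.5–1.9 × 10^6 CFU. Compound in 10w/v% HP-β-CD given sc 2 h post-infection (n = 5). Lung viable counts at 2 h (control) and 26 h; mean log change versus start of therapy.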

[14] = Plasma concentration in Hartley guinea pig at 135 mg/kg, iv measured after 30 mins by LC-MS/MS analysis; type: ADME, organism-based, Cavia porcellus; summary of the method: as §4
[15] = Free plasma concentration in Hartley guinea pig serum assessed as fraction unbound at 135 mg/kg, iv measured after 30 mins by LC-MS/MS analysis; type: ADME, organism-based, Cavia porcellus; details: in vivo, 0.5 h; summary of the method: as §5
[16] = Free plasma concentration in Hartley guinea pig serum assessed as fraction unbound at 180 mg/kg, iv measured after 30 mins by LC-MS/MS analysis; type: ADME, organism-based, Cavia porcellus; details: in vivo, 0.5 h; summary of the method: as §5
[17] = Plasma concentration in Hartley guinea pig at 180 mg/kg, iv measured after 30 mins by LC-MS/MS analysis; type: ADME, organism-based, Cavia porcellus; summary of the method: as §4
[18] = in the assay text read “LCMS assay” for “fluorescamine assay”

SMILES | MIC [1] | MIC [2] | fraction unbound at 4 h, 1 ug/ml [3] | fraction unbound at 4 h, 1 ug/ml [4] | IC50 [6, 18] | IC50 [6] | other results
C[C@H](O)c1nccn1[C@H](CN)c1cc(-c2ccc(C#C[C@@H]3[C@H]4CN(CCCC(=O)O)C[C@@H]34)cc2)on1 | 4 µg/mL (≈ 8.17 µM) | 16 µg/mL (≈ 32.7 µM) |  |  |  |  | 
C[C@H](O)c1nccn1Cc1cc(-c2ccc(C#CC3(N)CC3)cc2)on1 | 0.5 µg/mL (≈ 1.44 µM) | 1 µg/mL (≈ 2.87 µM) | 0.099 | 0.07 | 46 nM |  | Activity [5]: 67%
C[C@H](O)c1nccn1[C@H](CN)c1cc(-c2ccc(C#CC3(N)CC3)cc2)on1 | 2 µg/mL (≈ 5.3 µM) | 8 µg/mL (≈ 21.2 µM) |  |  | 282 nM |  | 
COCC(O)CN1C[C@@H]2[C@@H](C#Cc3ccc(-c4cc(Cn5ccnc5[C@H](C)O)on4)cc3)[C@@H]2C1 (mixture of isomers) | 0.5 µg/mL | 0.5 µg/mL | 0.077 | 0.076 |  | 97 nM | Activity [5]: 17%
C[C@H](O)c1nccn1[C@H](CN)c1cc(-c2ccc(C#C[C@H]3C[C@H](O)C3)cc2)on1 | 0.25 µg/mL (≈ 0.637 µM) | 1 µg/mL (≈ 2.55 µM) | 0.07 | 0.074 | < 37 nM |  | Activity [7]: Toxic; concentration at 0.5 h [8]: 90.7 µg/mL; MTD [9]: ≥ 200 mg/kg; Activity [10]: Toxic; Cp(f) [11]: 15.6 µg/mL; Activity [12]: Toxic; Activity [13]: -1.99 log10CFU
C[C@H](O)c1nccn1Cc1cc(-c2ccc(C#CCCCO)cc2)on1 | 1 µg/mL (≈ 2.85 µM) | 2 µg/mL (≈ 5.69 µM) | 0.049 | 0.031 |  | 51 nM | 
COCCN1CCN(c2ccc(C#Cc3cc(Cn4ccnc4[C@H](C)O)no3)cc2)CC1 | 0.25 µg/mL (≈ 0.574 µM) | 0.5 µg/mL (≈ 1.15 µM) | 0.083 | 0.09 |  | 71 nM | 
C[C@H](O)CN1C[C@@H]2[C@@H](C#Cc3ccc(-c4cc([C@@H](CN)n5ccnc5[C@H](C)O)no4)cc3)[C@@H]2C1 | 1 µg/mL (≈ 2.17 µM) | 4 µg/mL (≈ 8.67 µM) | 0.151 | 0.212 |  |  | concentration at 0.5 h [14]: 132 µg/mL; Activity [7]: Toxic; MTD [9]: ≥ 200 mg/kg; Activity [10]: Toxic; Cp(f) [15]: 36 µg/mL; Activity [12]: Toxic; Activity [13]: -1.19 log10CFU
C[C@H](O)c1nccn1Cc1cc(-c2ccc(C#CC34CC(N)(C3)C4)cc2)on1 | 0.25 µg/mL (≈ 0.668 µM) | 0.5 µg/mL (≈ 1.34 µM) | 0.034 | 0.027 | 49 nM |  | Activity [5]: 0%
C[C@H](O)c1nccn1Cc1cc(-c2ccc(C#C[C@H]3C[C@H](O)C3)cc2)on1 | 0.12 µg/mL (≈ 0.33 µM) | 0.25 µg/mL (≈ 0.688 µM) | 0.035 | 0.017 |  | 15 nM | Activity [5]: 0%
COCC(O)CN1C[C@@H]2[C@@H](C#Cc3ccc(-c4cc(Cn5ccnc5[C@H](C)O)no4)cc3)[C@@H]2C1 (mixture of isomers) | 0.5 µg/mL | 0.5 µg/mL | 0.082 | 0.065 |  | 71 nM | Activity [5]: 33%
C[C@H](O)c1nccn1Cc1cc(C#Cc2ccc(CCCO)cc2)on1 | 0.5 µg/mL (≈ 1.42 µM) | 2 µg/mL (≈ 5.69 µM) | < 0.005 | < 0.005 |  | 31 nM | 
C[C@H](O)c1nccn1Cc1cc(C#Cc2ccc(OC3CN(CCCO)C3)cc2)on1 | 2 µg/mL (≈ 4.73 µM) | 8 µg/mL (≈ 18.9 µM) | 0.165 | 0.261 |  | 378 nM | 
C[C@H](O)c1nccn1[C@H](CN)c1cc(-c2ccc(C#C[C@@H]3[C@H]4CN(C=O)C[C@@H]34)cc2)on1 | 1 µg/mL (≈ 2.32 µM) | 2 µg/mL (≈ 4.64 µM) | 0.18 | 0.275 |  |  | Activity [7]: Toxic; MTD [9]: ≥ 200 mg/kg; Activity [10]: Toxic; Cp(f) [16]: 59.4 µg/mL; concentration at 0.5 h [17]: 233 µg/mL; Activity [12]: Toxic; Activity [13]: -2.47 log10CFU
C[C@H](O)c1nccn1[C@H](CN)c1cc(-c2ccc(C#CC34CC(N)(C3)C4)cc2)on1 | 0.5 µg/mL (≈ 1.24 µM) | 2 µg/mL (≈ 4.96 µM) | 0.084 | 0.103 | 279 nM |  | MTD [9]: 100 mg/kg; Activity [13]: -2.48 log10CFU
C[C@H](O)c1nccn1Cc1cc(-c2ccc(C#CC3(N)CC3)cc2)no1 | 1 µg/mL (≈ 2.87 µM) | 4 µg/mL (≈ 11.5 µM) | 0.15 | 0.115 | 193 nM |  | 
C[C@H](O)c1nccn1Cc1cc(-c2ccc(C#C[C@@H]3[C@H]4CN(C=O)C[C@@H]34)cc2)on1 | 1 µg/mL (≈ 2.48 µM) | 2 µg/mL (≈ 4.97 µM) | 0.09 | 0.095 |  | 39 nM | MTD [9]: 100 mg/kg; Activity [13]: -2.84 log10CFU
C[C@H](O)c1nccn1Cc1cc(-c2ccc(C#CC34CC(N)(C3)C4)cc2)no1 | 0.5 µg/mL (≈ 1.34 µM) | 2 µg/mL (≈ 5.34 µM) | 0.069 | 0.035 | 65 nM |  | 

From ChEMBL document CHEMBL4680332, “Lead optimization of 2-hydroxymethyl imidazoles as non-hydroxamate LpxC inhibitors: Discovery of TP0586532” (Bioorg Med Chem, 2021)
